In the library only some 3.7% were active in any assay of this set; here they are far more common.
KCNK9 block: KCNK9 potassium channel inhibitors, primary screen, HEK293 cells, thallium flux; FluxOR thallium flux fluorescence; stronger effect = lower value; B-score at 10 µM; AID 488922, 2010; Potassium channel subfamily K member 9 (Homo sapiens), Q9NPC2; hit rate 1.2% among 310,000;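 active = ratio B-score over 3 SD below the library mean, with starting fluorescence within 5 SD of its mean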;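 also: negative B-score means less thallium flux so channel inhibition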
Target sequence (Q9NPC2 whole entry, looked up): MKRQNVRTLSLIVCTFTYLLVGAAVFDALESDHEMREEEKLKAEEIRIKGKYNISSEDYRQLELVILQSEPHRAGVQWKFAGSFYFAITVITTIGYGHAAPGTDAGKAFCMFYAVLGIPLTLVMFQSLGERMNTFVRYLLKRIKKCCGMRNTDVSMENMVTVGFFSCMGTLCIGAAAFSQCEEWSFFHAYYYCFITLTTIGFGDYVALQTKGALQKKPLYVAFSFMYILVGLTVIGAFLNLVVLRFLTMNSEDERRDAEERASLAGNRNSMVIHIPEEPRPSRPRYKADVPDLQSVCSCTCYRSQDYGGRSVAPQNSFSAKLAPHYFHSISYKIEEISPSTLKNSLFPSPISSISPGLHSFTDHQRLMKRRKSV
hERG protect: hERG rescue from dofetilide block, primary screen, cell-based, CHO-hERG, FluxOR thallium flux, dofetilide IC70. dofetilide IC70 present. activation (rescue from dofetilide block), less the hit threshold, % at 10 µM. hit rate 0.51% among 310,000. AID 1511, 2009;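 active = activation above the mean of controls blocked by dofetilide plus 5 SD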;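 also: thallium influx through hERG after potassium depolarization seen as dye fluorescence rise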
KCNQ1 inh: inhibitors of human KCNQ1 channel, primary screen, cell-based, thallium flux, high-throughput. Potassium voltage-gated channel subfamily KQT member 1 (Homo sapiens), P51787. CHO-K1 KCNQ1, FluxOR thallium flux fluorescence; stronger effect = higher value. B-score at 10 µM. hit rate 1.3% among 310,000. AID 2642, 2010;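 active = compounds whose thallium flux B-score, printed positive for inhibition, exceeds three library SD while starting fluorescence stays within three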;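 also: channel opened by potassium depolarization with thallium stimulus after 20 min compound exposure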
Kir21 inh: inhibitors of mouse Kir2.1 inward-rectifier potassium channel | Inward rectifier potassium channel 2 (Mus musculus), P35561 | HEK293-Kir2.1, FluxOR thallium flux fluorescence; stronger effect = lower value | B-score at 10 µM | hit rate 0.85% among 310,000 | AID 1672, 2009;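 active = fluorescence ratio B-score at or below minus 3 SD of library scores, with starting-brightness B-score within 2 SD, cut at about -4.2 in these data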;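 also: channel flux triggered by added potassium and thallium sulfate stimulus; B-score of peak minus minimum fluorescence over baseline after thallium stimulus; more negative B-score means stronger Kir2.1 block with less thallium influx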
KCNQ1 pot: potentiators or activators of KCNQ1 channel, primary screen, cell-based, thallium flux, high-throughput. Potassium voltage-gated channel subfamily KQT member 1 (Homo sapiens), P51787. CHO-K1 KCNQ1, thallium flux FluxOR fluorescence; stronger effect = higher value. B-score at 10 µM. hit rate 0.35% among 310,000;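 active = fluorescence ratio B-score, a plate-corrected score, at least three library SD, with initial intensity B-score within 5 SD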
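Material: CHO-K1 cells stably expressing KCNQ1. Medium: assay buffer for compound exposure, DMSO matched across wells. Reagent: K+/Tl+ depolarizing stimulus. Compound dosing: single-concentration screen. Times: 37 °C overnight plating, 90-min dark dye load, 20-min compound pretreatment. Technique: FluxOR Tl+ flux fluorescence.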
KCNK3 block: human KCNK3 channel inhibitors, primary screen, CHO cells, FluxOR thallium flux, B-score; Potassium channel subfamily K member 3 (Homo sapiens), O14649; FluxOR fluorescence; stronger effect = lower value; B-score at 10 µM; hit rate 0.84% among 340,000; AID 602410, 2012;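 active = B-score under library mean minus 4 SD, starting fluorescence ratio at most library mean plus 5 SD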;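 also: more negative B-score means stronger inhibition of thallium flux through KCNK3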
* marks the source's active call; other numbers are inactive results; i = inactive; . = not tested or not shown.

SMILES	KCNK9 block	hERG protect	KCNQ1 inh	Kir21 inh	KCNQ1 pot	KCNK3 block
CC(N)=Nc1ccc([N+](=O)[O-])cc1	i	-7.0	i	2.01	i	i
O=C(O)c1ccc(-c2nc(-c3ccc(Cl)cc3)cs2)cc1	i	-7.8	i	1.09	i	i
CCOC(=O)/C(C#N)=C/c1ccc(SC)cc1	i	42.5*	i	0.84	i	i
COc1ccc(C#Cc2ccc3c(c2)c(=O)c2ccccc2n3C)cc1	-7.4*	-19.9	i	-0.3	i	i
CCC(C)(C)n1nnnc1C(c1cccnc1)N1CCC(Cc2ccccc2)CC1 (centres undefined)	-7.6*	-12.7	i	0.71	i	i
CC(=O)Nc1ccc(S(=O)(=O)N2CCN(c3nc(NC4CCCC4)c4ccccc4n3)CC2)cc1	i	-16.4	6*	-1.72	i	i
CC[C@@H](C)[C@H](NC(=O)OC(C)(C)C)c1nnc(S(=O)(=O)Cc2cc(C)ccc2C)o1	i	-14.6	i	-9.11*	i	i
COc1cccc(CN2CC(C(=O)NCc3cccc(N4CCCC4)c3)CCC2=O)c1 (centres undefined)	i	-11.1	i	0.07	i	i
Cc1cn(CC(=O)NCCc2ccccn2)c(=O)[nH]c1=O	.	.	.	.	.	i
COc1ccc(OC(=O)c2cccnc2)cc1	i	-10.7	i	-0.22	i	i
COc1cc(CN2CCC(N3CCC(C(=O)N4CCCC4)CC3)CC2)cc2c1OCO2	i	-7.2	i	1.55	i	i
CC(C)(C)OC(=O)CNC(=O)c1nc[nH]c1C(=O)N1CCc2ccccc2C1	i	-9.5	i	-0.59	i	i
C/C(Cl)=C\Cn1c(O)c(N=NC(N)=S)c2ccccc21	i	14.5*	i	0.9	i	i
O=C1OC(N2C(=O)CC[C@H]2C(=O)Nc2ccc3c(c2)OCO3)c2ccccc21 (some centres undefined)	i	-5.0	i	0.67	i	i
CC(=O)c1ccc(S(=O)(=O)N2CCCc3ccccc32)cc1	i	-3.0	i	-3.14	i	i
O=C(/C(=C/c1ccccc1)n1cncn1)c1ccc(Cl)cc1Cl	i	-10.6	i	-12.6*	i	i
O=C1CSC(c2ccccc2Br)N1c1ccc(Cl)cn1 (centres undefined)	i	-9.3	i	-0.1	i	i
O=C(CSc1nc2ccccc2o1)Nc1ccccc1N1CCOCC1	i	-7.4	i	-8.77*	i	i
CCCn1cnnc1CNC(=O)C1CCC(=O)N(CCCc2ccccc2)C1 (centres undefined)	i	-2.9	i	1.12	i	i
COc1ccc(NC(=O)c2ccc3c(c2)CCN3S(=O)(=O)c2ccccc2)cc1	i	-4.3	i	-1.3	i	i
COc1ccccc1CNC(=O)c1cc(-c2ccncc2)nc2c(Cl)cccc12	i	-11.9	i	0.53	i	i
Cc1cccc(NC(=O)c2ccccn2)c1C	i	-6.7	i	-0.37	i	i
COc1ccc(Nc2ccnc(Nc3ccc(OC)cc3)n2)cc1	i	-12.8	i	-6.52*	i	i
COc1ccccc1Nc1nnc(SCC2CCCCO2)s1 (centres undefined)	i	-12.1	i	-1.24	i	i
CN1C(=O)[C@H]2[C@@H](/C=C/c3ccccc3)N3C(=O)CN(Cc4ccccn4)C(=O)[C@@]3(C)[C@H]2C1=O	i	-8.6	i	0.86	i	i
SMILES	KCNK9 block	hERG protect	KCNQ1 inh	Kir21 inh	KCNQ1 pot	KCNK3 block
CN(C)CCNC(=O)c1c(CSc2ccc(Cl)cc2)noc1C(=O)NCc1ccccc1	i	-4.1	i	1.28	i	i
CCn1c(SCC(=O)N(Cc2ccccc2)C2CCS(=O)(=O)C2)nc2ccccc2c1=O (centres undefined)	i	-3.4	i	0.83	i	i
COc1ccc(C2CC(c3ccccc3)=NN2c2ccc(C(N)=O)cc2)cc1 (centres undefined)	i	-8.5	10*	-0.04	i	i
Cc1ccccc1OCC(O)CNC1CCC(NCC(O)COc2ccccc2C)CC1 (centres undefined)	i	-2.5	i	-5.5*	i	i
CCOc1ccc(-n2c(-c3ccc(OC)cc3)c[n+]3c2CCCCC3)cc1	i	-24.9	7*	-2.9	i	i
CN(C(=O)c1cccc(NC(=O)Cc2cccc(NC(=O)C3CCCN(C(=O)C4CCCCC4)C3)c2)c1)C1CCC1 (centres undefined)	.	.	.	.	.	i
CCCCOc1ccc(C(=O)NNC(=S)NC(=O)CC)cc1	i	-11.5	i	1.91	i	i
Cc1cc(Cl)c(OCCOCCN2CCCCC2)c(Br)c1	i	-2.0	i	-0.01	i	i
CC(C)CCC(CCNCc1ccccn1)c1ccc2c(c1)OCO2 (centres undefined)	i	-16.5	i	-7.2*	i	i
O=C(CCN1CCOCC1)NNC(=S)NC(=O)c1ccc(Br)cc1	i	-17.6	6*	0.09	i	i
CCCc1cc(-c2nc(-c3ccc(Cl)cc3)cs2)ccn1	-6.61*	-10.9	i	-3.29	i	i
COc1ccc(-c2c[n+]3c(n2-c2ccc(C)cc2)CCCCC3)cc1	i	-21.6	9*	-3.64	i	i
CCCCCCC1(C)NC(=S)N(c2ccccc2)N1 (centres undefined)	i	-3.0	i	-0.9	i	i
CCOc1ccc(-n2c(-c3ccc(Br)cc3)c[n+]3c2CCCCC3)cc1	i	-22.6	8*	-4.03	i	i
O=C(N/N=C/c1c(O)ccc2ccccc12)Nc1ccccc1	i	-9.2	6*	0.71	i	i
CCC(C)NC(C(=O)Nc1ccc(Cl)c([N+](=O)[O-])c1)c1ccccc1 (centres undefined)	-6.98*	-17.0	i	0.15	i	i
CN(C)CC(CCC(CN(C)C)C(=O)c1ccccc1)C(=O)c1ccccc1 (centres undefined)	i	-2.4	i	-1.72	20*	i
COc1cc(CNCCSc2nnnn2C)cc(Br)c1OCc1ccccc1F	i	-13.8	i	-0.09	i	i
Cc1cccc(NC(=O)CSc2nc3nc(C)cc(C)n3n2)c1	i	-6.0	i	-1.55	i	i
Brc1cc2c(cc1-c1nc3ccccc3s1)OCO2	-7.12*	-3.0	i	-1.94	i	i
O=c1c(O)c(-c2ccc3c(c2)OCO3)oc2ccccc12	i	9.4*	i	-0.35	33*	i

Source: PubChem
